Published values pooled from the literature.
Lines come from different studies, so protocols differ.
CHRM5: Muscarinic acetylcholine receptor M5 (CHRM5, Homo sapiens, UniProt P08912)
NPSR1: Neuropeptide S receptor (NPSR1, Homo sapiens, UniProt Q6W5P4)
NQO2: Ribosyldihydronicotinamide dehydrogenase [quinone] (NQO2, Homo sapiens, UniProt P16083)

CCOC(=O)c1ccccc1 gave a Kd of about 0.5 µM (Or67a (Drosophila melanogaster, UniProt Q9VT08); binding, MST).
With CCN(CC)CCCC(C)Nc1cnc(C(=O)Nc2ccc(Cl)c3cccnc23)cn1 (stereo not shown) the Ki was 0.219 µM (CHRM5; cell-free assay, radioligand).
COc1cccc(C2c3c(ncn(-c4ccccc4Cl)c3=N)Oc3ccc4ccccc4c32)c1 (stereo not shown) gave an IC50 of 5.51 µM (NPSR1; calcium signal, antagonist).
For CC[C@H](C)[C@H](NC(=O)CN)C(=O)N[C@H](C(=O)N[C@@H](CC(N)=O)C(=O)N[C@H](C(=O)N[C@@H](CC(C)C)C(=O)N[C@@H](CCC(N)=O)C(=O)N[C@@H](CCCCN)C(=O)N[C@@H](Cc1ccc(O)cc1)C(=O)N[C@@H](Cc1ccc(O)cc1)C(=O)N[C@@H](CO)C(=O)N[C@@H](CCCNC(=N)N)C(=O)N[C@H](C(=O)N[C@@H](CCCNC(=N)N)C(=O)NCC(=O)NCC(=O)N[C@@H](CCCNC(=N)N)C(=O)N[C@@H](CO)C(=O)N[C@@H](C)C(=O)N[C@H](C(=O)N[C@@H](CC(C)C)C(=O)N[C@@H](CO)C(=O)N[C@H]1CSSC[C@@H](C(=O)N[C@@H](CCCNC(=N)N)C(=O)N[C@@H](CCCNC(=N)N)C(=O)N[C@@H](CCCCN)C(=O)N[C@@H](CCCCN)C(N)=O)NC(=O)[C@H](CO)NC(=O)[C@H](CCCCN)NC(=O)[C@H](CCCNC(=N)N)NC(=O)CNC(=O)[C@H](CCCNC(=N)N)NC(=O)[C@H]([C@@H](C)O)NC(=O)[C@H](CO)NC(=O)[C@H](CO)NC(=O)[C@H](CCCCN)NC(=O)CNC(=O)[C@H]([C@@H](C)CC)NC(=O)[C@H](CCC(N)=O)NC(=O)[C@H](CCC(=O)O)NC(=O)[C@H](CCC(=O)O)NC(=O)[C@H](CCCCN)NC(=O)[C@@H]2CCCN2C(=O)[C@H](CC(C)C)NC1=O)C(C)C)C(C)C)[C@@H](C)O)[C@@H](C)CC, the Ki was 0.292 µM (Melanocortin receptor 4 (MC4R, Homo sapiens, UniProt P32245); ligand displacement in cells).
For COc1cccc(C2c3c(ncn(-c4ccc(NC(C)=O)cc4)c3=N)Oc3ccc4ccccc4c32)c1 (stereo not shown), the IC50 was 19.4 µM (NPSR1; cAMP, antagonist, TR-FRET).
NC(=O)N1c2ccccc2C=Cc2ccccc21 gave a Ki of over 500 µM (NQO2; enzyme activity, inhibitor).
Cc1cnc(-c2ccc(-c3ccc(NC(=O)Nc4c(F)cc(F)cc4F)cc3F)c3c2C(=O)NC3)[nH]1 has a Kd of 0.083 µM (Tyrosine-protein kinase Fgr (FGR, Homo sapiens, UniProt P09769); binding, competition with immobilised ligand).
With CCCCN1CCC(COC(=O)c2ccc(N)c(OCF)c2)CC1 the Ki was over 10 µM (CHRM5; cell-free assay, radioligand).
CCCOC(=O)[C@@]12C[C@@H]1[C@@H](n1cnc3c(NC)nc(C#Cc4ccc(Cl)s4)nc31)[C@H](O)[C@@H]2O has a Ki of over 10 µM (Sodium-dependent noradrenaline transporter (SLC6A2, Homo sapiens, UniProt P23975); ligand displacement, radioligand; cell membranes).
COc1ccc(C2c3c(ncn(CCc4ccccc4)c3=N)Oc3ccc4ccccc4c32)cc1OC (stereo not shown) has an IC50 of over 30 µM (NPSR1; calcium signal, antagonist).
For O=C(O)Cc1ccccc1Nc1c(Cl)cccc1Cl, the Ki was over 1000 µM (NQO2; enzyme activity, inhibitor, absorbance).
With Nc1ncnc2c1ncn2[C@@H]1O[C@H](COP(=O)(O)OP(=O)(O)OP(=O)(O)O)[C@@H](O)[C@H]1O the Kd was 0.08 µM (dnaA (Escherichia coli, UniProt P03004, V303M); binding).
COc1cccc(C2c3c(ncn(-c4cccc(C)c4)c3=N)Oc3ccc4ccccc4c32)c1 (stereo not shown) gave an IC50 of 12.2 µM (NPSR1; cAMP, antagonist, TR-FRET).
